The source of these data is ChEMBL document CHEMBL4261513, “Dichloro-naphthoquinone as a non-classical inhibitor of the mycobacterial carbonic anhydrase Rv3588c” (Medchemcomm, 2017).

The target of experiment [1] is T1, Carbonic anhydrase 2 (Mycobacterium tuberculosis) (UniProt P9WPJ9).
T1 sequence (whole entry): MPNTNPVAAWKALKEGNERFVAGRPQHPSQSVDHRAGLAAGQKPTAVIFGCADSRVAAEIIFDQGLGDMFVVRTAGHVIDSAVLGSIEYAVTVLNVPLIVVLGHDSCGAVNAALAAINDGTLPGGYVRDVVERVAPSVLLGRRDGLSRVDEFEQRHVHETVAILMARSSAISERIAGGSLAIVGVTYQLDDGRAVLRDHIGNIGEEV
As to the kind of experiment: Inhibition of recombinant Mycobacterium tuberculosis N-terminal Hi-tagged Rv3588c expressed in Escherichia coli BL21-Al cells assessed as enzyme residual activity at 25 uM measured for 10 secs by m-cresol purple staining based stopped-flow CO2 hydration assay relative to control. Put shortly: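 Rv3588c with an N-terminal His tag, purified by QA52 anion exchange and then Ni-NTA at pH 8.0, and dialysed into 100 mM NaCl, 20 mM HEPES pH 7.5. Stopped-flow CO2 hydration followed by m-cresol purple absorbance. Sample buffer was 100 mM Na2SO4, 25 mM TAPS pH 8.5, 5 μM protein plus compound, mixed 1:1 with CO2-saturated water. Initial rates over the first 10 s, at least five traces each.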

Experiment [2] concerns the target T2, Beta-carbonic anhydrase 1 (Mycobacterium tuberculosis) (UniProt P9WPJ7).
T2 sequence (whole entry): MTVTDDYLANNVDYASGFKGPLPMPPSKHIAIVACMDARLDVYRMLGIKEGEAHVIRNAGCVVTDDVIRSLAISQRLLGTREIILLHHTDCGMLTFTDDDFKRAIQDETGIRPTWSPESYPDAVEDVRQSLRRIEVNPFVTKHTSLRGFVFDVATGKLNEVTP
Put plainly: Binding affinity to recombinant Mycobacterium tuberculosis Rv1284 expressed in Escherichia coli BL21-Al cells assessed as change in melting temperature by SYPRO Orange dye based differential scanning fluorimetric method. Background: DSF heats the sample and reads unfolding from a dye or from intrinsic fluorescence.

Experiment [3] has as its target T2, Beta-carbonic anhydrase 1 (Mycobacterium tuberculosis). Put plainly: Inhibition of recombinant Mycobacterium tuberculosis Rv1284 expressed in Escherichia coli BL21-Al cells assessed as enzyme residual activity at 25 uM measured for 10 secs by m-cresol purple staining based stopped-flow CO2 hydration assay relative to control. The essentials: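 Untagged Rv1284, purified by QA52 anion exchange at pH 8.0 and SP-Sepharose cation exchange at pH 4.5, and dialysed into 100 mM NaCl, 20 mM HEPES pH 7.5. Stopped-flow CO2 hydration with m-cresol purple read-out. Sample buffer was 100 mM Na2SO4, 25 mM TAPS pH 8.5, 5 μM enzyme plus compound, mixed 1:1 with CO2-saturated water. Initial rates from the first 10 s, at least five traces.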

Experiment [4] concerns the target T3, Carbonic anhydrase 2 (Mycobacterium tuberculosis, UniProt P9WPJ9).
T3 sequence (P9WPJ9 whole entry): T1 sequence (whole entry)
Put plainly: (§1) Inhibition of recombinant Mycobacterium tuberculosis N-terminal Hi-tagged Rv3588c expressed in Escherichia coli BL21-Al cells measured for 10 secs by m-cresol purple staining based stopped-flow CO2 hydration assay. The essentials: (§2)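 His-tagged Rv3588c in stopped-flow CO2 hydration with m-cresol purple read-out, in 100 mM Na2SO4, 25 mM TAPS pH 8.5 against CO2-saturated water. Five compound concentrations, starting from […]. Initial rates taken over the first 10 s. Dose-response data fitted to a curve.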

The target in experiment [5] is T1, Carbonic anhydrase 2 (Mycobacterium tuberculosis). Described as §1. Put shortly:
as §2

Experiment [6] deals with Carbonic anhydrase 2 (Homo sapiens) (UniProt P00918). As to the kind of experiment: Inhibition of recombinant human carbonic anhydrase 2 expressed in Escherichia coli BL21 (DE3) assessed as enzyme residual activity at 25 uM measured for 10 secs by m-cresol purple staining based stopped-flow CO2 hydration assay relative to control. The essentials: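 Codon-optimised synthetic human CA II gene expressed in bacteria. Activity measured by stopped-flow CO2 hydration, monitoring m-cresol purple absorbance. Sample buffer was 100 mM Na2SO4, 25 mM TAPS pH 8.5, 5 μM protein with compound, mixed 1:1 with CO2-saturated water. Initial rates over the first 10 s, from at least five traces per compound.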

With `O=C1C(Cl)=C(NCc2ccccc2)C(=O)c2ccccc21`, the Activity in experiment [1] came to 99.1%; in experiment [3], 96.5%. Further, the deltaTm in experiment [2] is -2.5 K.

With `Clc1cc2ccccc2cc1Cl`, the Activity in experiment [1] was found to be 82.8%; in experiment [3], 80.3%. Also, the deltaTm in experiment [2] stood at 1.3 K.

Consider `COCCNC1=C(Cl)C(=O)c2ccccc2C1=O`, for which the Activity in experiment [1] came out at 98.8%; in experiment [3] it was 67.2%. In addition, the deltaTm in experiment [2] is -1.5 K.

As to `CN(C)CCCNC1=C(Cl)C(=O)c2ccccc2C1=O`, the Activity came to 110% in experiment [1] and 79.4% in experiment [3]. Further, the deltaTm in experiment [2] was -0.9 K.

Consider `O=C1C2=C(C(=O)c3ccccc31)S(=O)(=O)C=CN2`, for which the Activity was found to be 78.3% in experiment [1] and 74.6% in experiment [3]. In addition, the deltaTm in experiment [2] is -1.1 K.

On to `COC1=CC(=O)C=C(CO)C1=O`, for which the figures for the Activity in experiment [1] and in experiment [3] were 104% and 101%, respectively. In addition, the deltaTm in experiment [2] stood at 0.1 K.

Take `CCN(CC)CCCNC1=C(Cl)C(=O)c2ccccc2C1=O`: the results for the Activity in experiment [1] and in experiment [3] were 93.8% and 68.5%, respectively. Besides, in experiment [2], the deltaTm was -0.6 K.

Turning to `COC1=CC(=O)c2ccccc2C1=O` [2-Methoxy-1,4-naphthoquinone], the IC50 in experiment [4] amounted to 2300 nM. Also, in experiment [5], the Imax came to 40%. Besides, the Activity in experiment [6] came out at 104%; in experiment [1], 84.5%; in experiment [3] it was 62.3%. In experiment [2], the deltaTm was -0.5 K.

For the molecule `O=C1C=CC(=O)c2ccccc21`, the Activity in experiment [1] stood at 94.8%; in experiment [3], 76.6%. The deltaTm in experiment [2] was -8.8 K.

Consider `O=C1C(O)=C([C@H]2CC[C@H](c3ccc(Cl)cc3)CC2)C(=O)c2ccccc21`, for which the Activity in experiment [1] stood at 80.7%; in experiment [3] it was 83.1%. Moreover, the deltaTm in experiment [2] was -0.5 K.

In the case of `O=C1C2=C(C(=O)c3ccccc31)S(=O)(=O)CCN2`, the results for the Activity in experiment [1] and in experiment [3] were 80.6% and 79.5%, respectively. The deltaTm in experiment [2] is -0.4 K.

In the case of `CC(C)CCNC1=C(Cl)C(=O)c2ccccc2C1=O`, the Activity in experiment [1] and in experiment [3] was 103% each time. Further, the deltaTm in experiment [2] was -1.5 K.

As for `O=C1C(Cl)=C(Cl)C(=O)c2ccccc21` [Dichlon], the IC50 in experiment [4] came to 1200 nM. Further, the Imax in experiment [5] was found to be 84%. Moreover, the results for the Activity in experiment [6], in experiment [1] and in experiment [3] were 96.8%, 16.1% and 81.5%, respectively. Besides, in experiment [2], the deltaTm was -10.2 K.

For `O=C1C(Cl)=C(NCCc2ccccc2)C(=O)c2ccccc21`, the Activity in experiment [1] stood at 93.2%; in experiment [3], 110%. In experiment [2], the deltaTm was -0.7 K.

Take `O=C1C=C(Br)C(=O)c2ccccc21`: the Activity in experiment [6] amounted to 109%; in experiment [1], 68.1%; in experiment [3], 72.2%. The deltaTm in experiment [2] was -10.1 K.

One may read the IC50 as the midpoint of a concentration-inhibition curve.
